# Results taken from ChEMBL document CHEMBL2040777, “N-Aryl-N'-(chroman-4-yl)ureas and thioureas display in vitro anticancer activity and selectivity on apoptosis-resistant glioblastoma cells: screening, synthesis of simplified derivatives, and structure-activity relationship analysis” (Eur J Med Chem, 2012).
# Active and inactive are the calls of the source. The calls are words filed in the database; no cut-off is given here.
# Experiments:
# [1] = system: T98G; experiment: Growth inhibition of human T98G cells after 72 hrs by MTT assay; assay type: functional, cell-based
# In short: (§1)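 Glioma lines were grown in RPMI with 10% heat-inactivated FCS, 4 mM glutamine, gentamicin and penicillin-streptomycin. Cells were plated for 24 h at 10,000–40,000 cells/mL, then exposed to compound for 72 h. MTT reduction to formazan was read at 570 nm (reference 630 nm). Six replicates were run.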
# [2] = Growth inhibition of human U373 cells after 72 hrs by MTT assay; assay type: functional, cell-based, U-373MG ATCC; details: U373 MG; in short: as §1
# [3] = Growth inhibition of human Hs683 cells after 72 hrs by MTT assay; assay type: functional, cell-based; details: Hs 683, 72 h; in short: as §1
# [4] = system: B16-F10; experiment: Growth inhibition of mouse B16F10 cells after 72 hrs by MTT assay; assay type: functional, cell-based; details: B16-F10, 72 h
# [5] = system: T98G; experiment: Selectivity index, ratio of IC50 for mouse astrocytes to IC50 for human T98G cells
# [6] = Selectivity index, ratio of IC50 for mouse astrocytes to IC50 for human U373 cells; set-up: species or system U-373MG ATCC
# [7] = system: Hs 683; experiment: Selectivity index, ratio of IC50 for mouse astrocytes to IC50 for human Hs683 cells
# [8] = Growth inhibition of human U373 cells assessed as global growth ratio after 72 hrs by quantitative videomicroscopic analysis relative to untreated control; assay type: functional, U-373MG ATCC; details: U373 MG
# In short: (§2)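 U373 cells were cultured in 25 cm² flasks and filmed by computer-assisted phase-contrast time-lapse for 72 h, one image every 4 min. Growth level was the cell count in the last frame divided by the first. Global growth ratio was treated growth level over control growth level. Compounds were tested at 20 µM.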
# [9] = Cell cycle arrest in human U373 cells assessed as accumulation at G0/G1 phase at 10 to 30 uM after 24 hrs by propidium iodide staining-based flow cytometric analysis; assay type: functional; details: U-373MG ATCC
# [10] = system: U-373MG ATCC; experiment: Induction of apoptosis in human U373 cells assessed as increase in subG1 cell population at 10 to 30 uM after 24 hrs by flow cytometric analysis; assay type: functional, cell-based
# [11] = Cytostatic activity against human U373 cells assessed as global growth ratio by measuring number of cells counted in the last and the first frame of study at 20 uM by quantitative videomicroscopic analysis; assay type: functional, U-373MG ATCC; in short: as §2
# [12] = Cell cycle arrest in human U373 cells assessed as accumulation at G0/G1 phase at 3 to 10 uM after 24 hrs by propidium iodide staining-based flow cytometric analysis; assay type: functional; details: U-373MG ATCC
# [13] = system: U-373MG ATCC; experiment: Induction of apoptosis in human U373 cells assessed as increase in subG1 cell population at 3 to 10 uM after 24 hrs by flow cytometric analysis; assay type: functional, cell-based
SMILES,IC50 [1],IC50 [2],IC50 [3],IC50 [4],Ratio IC50 [5],Ratio IC50 [6],Ratio IC50 [7],further results
O=[N+]([O-])c1ccc(NC(=S)NCc2cccc(Cl)c2)cc1,20 µM,27 µM,27 µM,–,–,–,–,–
COc1cccc(NC(=S)NC2CC(C)(C)Oc3ccc(Br)cc32)c1 (configuration not stated),87 µM,66 µM,81 µM,–,–,–,–,–
O=[N+]([O-])c1cccc(NC(=S)NC2CCOc3ccc(Cl)cc32)c1 (configuration not stated),10 µM,8 µM,7 µM,–,–,–,–,–
CC1(C)CC(NC(=O)NS(=O)(=O)c2ccccc2)c2cc(Cl)ccc2O1 (configuration not stated),> 100 µM,96 µM,> 100 µM,–,–,–,–,–
Cn1nnc2c(C(N)=O)ncn2c1=O [TEMOZOLOMIDE],879 µM,220 µM,956 µM,258 µM,–,–,–,–
CC1(C)CC(NC(=S)Nc2ccc(C#N)cc2)c2cc(Cl)ccc2O1 (configuration not stated),10 µM,10 µM,6 µM,7 µM,3,3,3,–
CC1(C)CC(NC(=O)NCc2ccccc2)c2cc(Cl)ccc2O1 (configuration not stated),15 µM,66 µM,47 µM,–,–,–,–,–
CC1(C)CC(NC(=S)Nc2ccccc2Cl)c2cc(Br)ccc2O1 (configuration not stated),8 µM,34 µM,22 µM,17 µM,<5,<5,<5,–
COc1ccccc1NC(=S)NC1CC(C)(C)Oc2ccc(Br)cc21 (configuration not stated),42 µM,22 µM,40 µM,–,–,–,–,–
CC1(C)CC(NC(=S)Nc2cccc(Cl)c2)c2cc(Br)ccc2O1 (configuration not stated),9 µM,8 µM,8 µM,7 µM,<2,<2,<2,–
CC(C)NC(=O)NC1CC(C)(C)Oc2ccc(Cl)cc21 (configuration not stated),> 100 µM,62 µM,85 µM,–,–,–,–,–
COc1ccc(Cl)cc1CNC(=S)Nc1cccc([N+](=O)[O-])c1,–,32 µM,23 µM,–,–,–,–,–
CC(C)NC1=NS(=O)(=O)c2cc(F)c(Cl)cc2N1,–,> 100 µM,–,–,–,–,–,–
CC1(C)CC(NC(=O)Nc2ccccc2Cl)c2cc(Br)ccc2O1 (configuration not stated),11 µM,19 µM,22 µM,22 µM,>10,>10,>10,IC80 [8]: 20 µM; Activity [9]: Active; Activity [10]: inactive; Ratio [11]: 0.2
CC1(C)CC(NC(=S)Nc2ccc([N+](=O)[O-])cc2)c2cc(F)ccc2O1 (configuration not stated),5 µM,3 µM,3 µM,4 µM,5,5,5,Activity [12]: Active; Activity [13]: inactive
CC1(C)CC(NC(=S)Nc2cccc([N+](=O)[O-])c2)c2cc(F)ccc2O1 (configuration not stated),9 µM,6 µM,6 µM,6 µM,2,2,2,–
CC1(C)CC(NC(=S)Nc2ccc(C#N)cc2)c2cc(Br)ccc2O1 (configuration not stated),24 µM,22 µM,15 µM,–,2,2,2,–
CC1(C)CC(NC(=S)Nc2ccc([N+](=O)[O-])cc2)c2cc(Cl)ccc2O1 (configuration not stated),4 µM,3 µM,2 µM,3 µM,2,2,2,Activity [12]: Active; Activity [13]: inactive
CCNC(=S)NC1CC(C)(C)Oc2ccc(Cl)cc21 (configuration not stated),> 100 µM,96 µM,72 µM,–,–,–,–,–
CCOC(=O)NC1CC(C)(C)Oc2ccc(Cl)cc21 (configuration not stated),–,> 100 µM,–,–,–,–,–,–
CC(=O)NC1CC(C)(C)Oc2ccc(Cl)cc21 (configuration not stated),–,> 100 µM,–,–,–,–,–,–
CC1(C)CC(NC(=O)NCc2ccccc2)c2cc(F)ccc2O1 (configuration not stated),49 µM,11 µM,19 µM,–,–,–,–,–
CC1(C)CC(NC(=S)Nc2cccc(C#N)c2)c2cc(Br)ccc2O1 (configuration not stated),9 µM,6 µM,4 µM,7 µM,<5,<5,<5,–
CCNC(=O)NC1CC(C)(C)Oc2ccc(Cl)cc21 (configuration not stated),–,> 100 µM,–,–,–,–,–,–
